Laboratory results published in ChEMBL document CHEMBL4689842, “EUbOPEN Chemogenomics Library wave 1” (2021).

Test system: U2OS
Assay: Multiplex assay against U2OS
Type: toxicity, cell-based
Details: human
How it was run: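 Four dyes were applied at seeding to live cells: Hoechst33342, BioTracker Green Microtubule Cytoskeleton Dye, MitoTracker Red and Annexin V Alexa Fluor 680. Imaging after compound addition used a CQ1 microscope at 37°C and 5% CO2. CellPathfinder machine-learning gating then sorted cells into Hoechst high-intensity objects or normal cells, normal cells into healthy, pyknosed or fragmented nuclei, and pyknosed cells into mitotic or apoptotic, with tubulin, mitochondrial-mass and membrane-permeability phenotypes given as per cents of healthy-nucleus cells.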

[1] = 12 h, 1 µM, compound concentration 1 uM, replicate 1
[2] = 12 h, 1 µM, compound concentration 1 uM, replicate 2
[3] = 12 h, 10 µM, compound concentration 10 uM, replicate 1
[4] = 12 h, 10 µM, compound concentration 10 uM, replicate 2
[5] = 24 h, 1 µM, compound concentration 1 uM, replicate 1
[6] = 24 h, 1 µM, compound concentration 1 uM, replicate 2
[7] = 24 h, 10 µM, compound concentration 10 uM, replicate 1
[8] = 24 h, 10 µM, compound concentration 10 uM, replicate 2
[9] = 48 h, 1 µM, compound concentration 1 uM, replicate 1
[10] = 48 h, 1 µM, compound concentration 1 uM, replicate 2
[11] = 48 h, 10 µM, compound concentration 10 uM, replicate 1
[12] = 48 h, 10 µM, compound concentration 10 uM, replicate 2

## CCc1nn(CCCN2CCN(c3cccc(Cl)c3)CC2)c(=O)n1CCOc1ccccc1.Cl [NEFAZODONE HYDROCHLORIDE]
[1]
  Population Apoptotic (%): 42%
  Population Fragmented Nuclei (%): 11%
  Population Healthy Nuclei (%): 67%
  Population Hoechst High Intensity Objects (%): 9%
  Population Membrane Permeable-Phenotype (%): 1%
  Population Mitochondria Different-Phenotype (%): 27%
  Population Mitotic Cells (%): 57%
  Population Normal (%): 90%
  Population Pyknosed Nuclei (%): 20%
  Population Tubulin-Different-Phenotype (%): 28%
[2]
  Population Apoptotic (%): 0%
  Population Fragmented Nuclei (%): 8%
  Population Healthy Nuclei (%): 89%
  Population Hoechst High Intensity Objects (%): 6%
  Population Membrane Permeable-Phenotype (%): 3%
  Population Mitochondria Different-Phenotype (%): 9%
  Population Mitotic Cells (%): 100%
  Population Normal (%): 93%
  Population Pyknosed Nuclei (%): 1%
  Population Tubulin-Different-Phenotype (%): 29%
  Total Cell Count: 68
[3]
  Population Apoptotic (%): 71%
  Population Fragmented Nuclei (%): 13%
  Population Healthy Nuclei (%): 55%
  Population Hoechst High Intensity Objects (%): 5%
  Population Membrane Permeable-Phenotype (%): 56%
  Population Mitochondria Different-Phenotype (%): 100%
  Population Mitotic Cells (%): 28%
  Population Normal (%): 94%
  Population Pyknosed Nuclei (%): 31%
  Population Tubulin-Different-Phenotype (%): 100%
  Total Cell Count: 150
[4]
  Population Apoptotic (%): 69%
  Population Fragmented Nuclei (%): 9%
  Population Healthy Nuclei (%): 69%
  Population Hoechst High Intensity Objects (%): 3%
  Population Membrane Permeable-Phenotype (%): 60%
  Population Mitochondria Different-Phenotype (%): 97%
  Population Mitotic Cells (%): 30%
  Population Normal (%): 96%
  Population Pyknosed Nuclei (%): 20%
  Population Tubulin-Different-Phenotype (%): 97%
  Total Cell Count: 61
[5]
  Population Apoptotic (%): 32%
  Population Fragmented Nuclei (%): 10%
  Population Healthy Nuclei (%): 73%
  Population Hoechst High Intensity Objects (%): 6%
  Population Membrane Permeable-Phenotype (%): 3%
  Population Mitochondria Different-Phenotype (%): 21%
  Population Mitotic Cells (%): 68%
  Population Normal (%): 93%
  Population Pyknosed Nuclei (%): 15%
  Population Tubulin-Different-Phenotype (%): 22%
[6]
  Population Apoptotic (%): 50%
  Population Fragmented Nuclei (%): 8%
  Population Healthy Nuclei (%): 85%
  Population Hoechst High Intensity Objects (%): 2%
  Population Membrane Permeable-Phenotype (%): 1%
  Population Mitochondria Different-Phenotype (%): 15%
  Population Mitotic Cells (%): 50%
  Population Normal (%): 97%
  Population Pyknosed Nuclei (%): 5%
  Population Tubulin-Different-Phenotype (%): 33%
  Total Cell Count: 71
[7]
  Population Apoptotic (%): 82%
  Population Fragmented Nuclei (%): 17%
  Population Healthy Nuclei (%): 49%
  Population Hoechst High Intensity Objects (%): 7%
  Population Membrane Permeable-Phenotype (%): 72%
  Population Mitochondria Different-Phenotype (%): 98%
  Population Mitotic Cells (%): 17%
  Population Normal (%): 92%
  Population Pyknosed Nuclei (%): 33%
  Population Tubulin-Different-Phenotype (%): 100%
  Total Cell Count: 172
[8]
  Population Apoptotic (%): 80%
  Population Fragmented Nuclei (%): 22%
  Population Healthy Nuclei (%): 56%
  Population Hoechst High Intensity Objects (%): 1%
  Population Membrane Permeable-Phenotype (%): 80%
  Population Mitochondria Different-Phenotype (%): 100%
  Population Mitotic Cells (%): 20%
  Population Normal (%): 98%
  Population Pyknosed Nuclei (%): 20%
  Total Cell Count: 72
[9]
  Population Apoptotic (%): 46%
  Population Fragmented Nuclei (%): 9%
  Population Healthy Nuclei (%): 73%
  Population Hoechst High Intensity Objects (%): 5%
  Population Membrane Permeable-Phenotype (%): 3%
  Population Mitochondria Different-Phenotype (%): 15%
  Population Mitotic Cells (%): 53%
  Population Normal (%): 94%
  Population Pyknosed Nuclei (%): 16%
  Population Tubulin-Different-Phenotype (%): 14%
[10]
  Population Apoptotic (%): 16%
  Population Fragmented Nuclei (%): 5%
  Population Healthy Nuclei (%): 88%
  Population Hoechst High Intensity Objects (%): 1%
  Population Membrane Permeable-Phenotype (%): 2%
  Population Mitochondria Different-Phenotype (%): 18%
  Population Mitotic Cells (%): 83%
  Population Normal (%): 98%
  Population Pyknosed Nuclei (%): 5%
  Population Tubulin-Different-Phenotype (%): 46%
  Total Cell Count: 67
[11]
  Population Apoptotic (%): 82%
  Population Fragmented Nuclei (%): 24%
  Population Healthy Nuclei (%): 41%
  Population Membrane Permeable-Phenotype (%): 83%
  Population Mitochondria Different-Phenotype (%): 97%
  Population Mitotic Cells (%): 17%
  Population Pyknosed Nuclei (%): 34%
  Total Cell Count: 246
[12]
  Population Apoptotic (%): 66%
  Population Fragmented Nuclei (%): 14%
  Population Healthy Nuclei (%): 43%
  Population Hoechst High Intensity Objects (%): 8%
  Population Membrane Permeable-Phenotype (%): 85%
  Population Mitochondria Different-Phenotype (%): 100%
  Population Mitotic Cells (%): 33%
  Population Normal (%): 91%
  Population Pyknosed Nuclei (%): 42%
  Population Tubulin-Different-Phenotype (%): 100%
  Total Cell Count: 110
